# From ChEMBL document CHEMBL1137880, “Synthesis and GABA receptor potency of 3-thiomethyl-4-(hetero)aryl-5-amino-1-phenylpyrazoles” (Bioorg Med Chem Lett, 2004)
# Columns and labels:
# [1] = target: GABA-A receptor; anion channel (Mus musculus) (UniProt Q8BHJ7+P26048+Q8QZW7+P50571+Q9R0Y8+P22723+A2AMW3+P62812+Q9JLF1+P26049+P22933+Q9D6F4+P63080+P27681+P16305); experiment: Ratio of binding affinity for mouse brain Gamma-aminobutyric acid receptor and housefly Gamma-aminobutyric acid receptor
# [2] = system: GABA-A receptor; anion channel; experiment: In vitro insecticidal activity as inhibition of [3H]EBOB binding to Gamma-aminobutyric acid GABA-A receptor of housefly neuronal membranes; IA denotes inactive; design: species or system Musca domestica
# [3] = In vivo percent mortality of cyclodiene resistant allele-homozygous CO fleas at 100 mM was determined using contact assay; format: ADME, organism-based; settings: Pulicinae
# In short: (§1)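 Cat fleas were exposed by contact at 100 mM. The strains were chosen as genetic variants for the cyclodiene resistance allele, to compare insecticidal activity across them. The read-out was percent mortality.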
# [4] = In vivo percent mortality of cyclodiene resistant mixed homozygous and heterozygous NC fleas at 100 mM was determined using contact assay; format: ADME, organism-based; settings: Pulicinae; in short: as §1
# [5] = In vivo percent mortality of housefly at 100 mM was determined using contact assay; format: ADME, organism-based; settings: Musca domestica, topical
# [6] = system: GABA-A receptor; anion channel; experiment: In vitro insecticidal activity as inhibition of [3H]EBOB binding to Gamma-aminobutyric acid GABA-A receptor of housefly neuronal membranes; NI denotes negative inhibition; design: species or system Musca domestica
SMILES,Selectivity [1],IC50 [2],also measured
CSc1nn(-c2c(Cl)cc(C(F)(F)F)cc2Cl)c(N)c1-c1cccc(C(F)(F)F)c1,5,–,–
CSc1nn(-c2c(Cl)cc(C(F)(F)F)cc2Cl)c(N)c1C#N,500,–,–
CSc1nn(-c2c(Cl)cc(C(F)(F)F)cc2Cl)c(N)c1-c1cccc(C(C)C)c1,–,Not Active,–
CSc1ccccc1-c1c(SC)nn(-c2c(Cl)cc(C(F)(F)F)cc2Cl)c1N,–,Not Active,–
COc1ccc(-c2c(SC)nn(-c3c(Cl)cc(C(F)(F)F)cc3Cl)c2N)c(OC)c1,49,–,–
CSc1nn(-c2c(Cl)cc(C(F)(F)F)cc2Cl)c(N)c1-c1cccnc1,–,Not Active,–
CSc1nn(-c2c(Cl)cc(C(F)(F)F)cc2Cl)c(N)c1-c1ccccc1F,–,Not Active,–
CSc1nn(-c2c(Cl)cc(C(F)(F)F)cc2Cl)c(N)c1-c1ccccc1C(F)(F)F,6000,–,mortality at 100000 µM [3]: 58.7%; mortality at 100000 µM [4]: 0%; mortality at 100000 µM [5]: 3.9%
CSc1nn(-c2c(Cl)cc(C(F)(F)F)cc2Cl)c(N)c1-c1cccc(Cl)c1,31,–,–
COc1ccc(-c2c(SC)nn(-c3c(Cl)cc(C(F)(F)F)cc3Cl)c2N)cc1OC,2000,–,–
CSc1nn(-c2c(Cl)cc(C(F)(F)F)cc2Cl)c(N)c1Br,2500,–,–
CSc1nn(-c2c(Cl)cc(C(F)(F)F)cc2Cl)c(N)c1Cl,210,–,mortality at 100000 µM [3]: 32.3%; mortality at 100000 µM [4]: 3.3%; mortality at 100000 µM [5]: 92.8%
CSc1nn(-c2c(Cl)cc(C(F)(F)F)cc2Cl)c(N)c1-c1cccs1,44,–,–
CSc1nn(-c2c(Cl)cc(C(F)(F)F)cc2Cl)c(N)c1-c1ccccc1C,400,–,mortality at 100000 µM [3]: 60.8%; mortality at 100000 µM [4]: 0%; mortality at 100000 µM [5]: 9.6%
CSc1ccc(-c2c(SC)nn(-c3c(Cl)cc(C(F)(F)F)cc3Cl)c2N)cc1,230,–,–
CCOC(=O)c1c(SC)nn(-c2c(Cl)cc(C(F)(F)F)cc2Cl)c1N,400,–,–
CSc1nn(-c2c(Cl)cc(C(F)(F)F)cc2Cl)c(N)c1-c1cnccn1,45,–,mortality at 100000 µM [3]: 77.4%; mortality at 100000 µM [4]: 89.9%; mortality at 100000 µM [5]: 0%
CSc1nn(-c2c(Cl)cc(C(F)(F)F)cc2Cl)c(N)c1-c1ccccn1,–,Not Active,–
CSc1nn(-c2c(Cl)cc(C(F)(F)F)cc2Cl)c(N)c1-c1ccc(Cl)s1,434,–,–
CSc1nn(-c2c(Cl)cc(C(F)(F)F)cc2Cl)c(N)c1-c1ccc(C(C)=O)s1,25,–,–
CSc1nn(-c2c(Cl)cc(C(F)(F)F)cc2Cl)c(N)c1-c1ccccc1,4,–,–
CSc1cc(N)n(-c2c(Cl)cc(C(F)(F)F)cc2Cl)n1,250,–,mortality at 100000 µM [3]: 4.4%; mortality at 100000 µM [4]: 0%; mortality at 100000 µM [5]: 42.4%

SMILES,Selectivity [1],IC50 [2],also measured
C#Cc1c(SC)nn(-c2c(Cl)cc(C(F)(F)F)cc2Cl)c1N,> 10000,–,mortality at 100000 µM [3]: 2.2%; mortality at 100000 µM [4]: 0%; mortality at 100000 µM [5]: 80.1%
CSc1nn(-c2c(Cl)cc(C(F)(F)F)cc2Cl)c(N)c1-c1ccc2c(c1)OCO2,64,–,mortality at 100000 µM [3]: 1.4%; mortality at 100000 µM [4]: 0%; mortality at 100000 µM [5]: 27.6%
CSc1nn(-c2c(Cl)cc(C(F)(F)F)cc2Cl)c(N)c1-c1cncnc1,–,–,IC50 [6]: Not Active
CSc1nn(-c2c(Cl)cc(C(F)(F)F)cc2Cl)c(N)c1C(=O)O,45,–,–
CSc1nn(-c2c(Cl)cc(C(F)(F)F)cc2Cl)c(N)c1-c1nc(C)no1,9,–,mortality at 100000 µM [3]: 0%; mortality at 100000 µM [4]: 0%; mortality at 100000 µM [5]: 95.4%
CSc1nn(-c2c(Cl)cc(C(F)(F)F)cc2Cl)c(N)c1-c1ccc(Cl)cc1,–,Not Active,–
CSc1nn(-c2c(Cl)cc(C(F)(F)F)cc2Cl)c(N)c1-c1ccc(C)s1,–,Not Active,–
COc1cc(-c2c(SC)nn(-c3c(Cl)cc(C(F)(F)F)cc3Cl)c2N)cc(OC)c1OC,–,Not Active,–
CSc1nn(-c2c(Cl)cc(C(F)(F)F)cc2Cl)c(N)c1-c1cc(C)cs1,–,Not Active,–
CSc1nn(-c2c(Cl)cc(C(F)(F)F)cc2Cl)c(N)c1-c1ccc(F)c(Cl)c1,4,–,–
CSc1nn(-c2c(Cl)cc(C(F)(F)F)cc2Cl)c(N)c1-c1ccc(C#N)cc1,666,–,–
CSc1nn(-c2c(Cl)cc(C(F)(F)F)cc2Cl)c(N)c1-c1ccncc1,–,Not Active,–
CSc1nn(-c2c(Cl)cc(C(F)(F)F)cc2Cl)c(N)c1-c1cccc(C(C)(C)C)c1,–,Not Active,–
CSc1nn(-c2c(Cl)cc(C(F)(F)F)cc2Cl)c(N)c1-c1ccc(Br)cc1,–,Not Active,–
CSc1nn(-c2c(Cl)cc(C(F)(F)F)cc2Cl)c(N)c1-c1ccsc1,–,Not Active,–
CSc1nn(-c2c(Cl)cc(C(F)(F)F)cc2Cl)c(N)c1-c1ccc(C(C)C)cc1,–,Not Active,–
CSc1nn(-c2c(Cl)cc(C(F)(F)F)cc2Cl)c(N)c1-c1cc(C(F)(F)F)cc(C(F)(F)F)c1,12,–,–
COc1ccc(-c2c(SC)nn(-c3c(Cl)cc(C(F)(F)F)cc3Cl)c2N)cc1,180,–,–
COc1cccc(-c2c(SC)nn(-c3c(Cl)cc(C(F)(F)F)cc3Cl)c2N)c1,346,–,–
CSc1nn(-c2c(Cl)cc(C(F)(F)F)cc2Cl)c(N)c1I,43,–,–
CSc1nn(-c2c(Cl)cc(C(F)(F)F)cc2Cl)c(N)c1-c1ccc(F)cc1,20,–,–
CSc1nn(-c2c(Cl)cc(C(F)(F)F)cc2Cl)c(N)c1-c1ccc(C)cc1,66,–,–
